Here are results for three molecules from publication PMC5014123 (Nature communications, 2015).

The target in test [1] is T1, ADAM8 (Homo sapiens, UniProt P78325).
T1 sequence (P78325 17-824): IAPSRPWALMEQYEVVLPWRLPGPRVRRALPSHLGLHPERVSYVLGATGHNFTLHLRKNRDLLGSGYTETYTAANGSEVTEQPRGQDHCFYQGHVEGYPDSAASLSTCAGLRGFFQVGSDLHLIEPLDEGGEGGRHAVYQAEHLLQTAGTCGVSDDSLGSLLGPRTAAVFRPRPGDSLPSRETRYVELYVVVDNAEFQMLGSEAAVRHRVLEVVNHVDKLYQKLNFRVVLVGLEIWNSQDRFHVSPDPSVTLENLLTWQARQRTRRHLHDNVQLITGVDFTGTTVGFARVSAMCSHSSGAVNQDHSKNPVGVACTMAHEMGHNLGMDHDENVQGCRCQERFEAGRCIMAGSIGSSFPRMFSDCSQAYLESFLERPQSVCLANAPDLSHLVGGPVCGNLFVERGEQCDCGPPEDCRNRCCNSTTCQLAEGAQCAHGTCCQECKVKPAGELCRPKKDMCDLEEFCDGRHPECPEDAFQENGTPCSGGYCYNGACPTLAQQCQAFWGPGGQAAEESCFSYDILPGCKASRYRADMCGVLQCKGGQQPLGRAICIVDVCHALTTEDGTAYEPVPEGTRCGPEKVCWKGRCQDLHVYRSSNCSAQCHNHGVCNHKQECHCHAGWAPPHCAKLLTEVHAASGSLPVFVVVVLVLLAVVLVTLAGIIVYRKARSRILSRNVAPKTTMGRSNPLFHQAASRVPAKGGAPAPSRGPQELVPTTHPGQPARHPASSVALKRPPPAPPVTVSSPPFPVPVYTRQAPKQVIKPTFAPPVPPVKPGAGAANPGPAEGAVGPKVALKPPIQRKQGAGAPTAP
The test is classed as cell-based.

A further test deals with MMP-2. As to the kind of experiment: PrAMA inference of MMP-2 activity in PDAC cell lines. The test is classed as cell-based, human. As to conditions: Panc1_A8 cells, 1 µM, 24 hours, relative to vehicle. An outline of the steps:
(§1)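 Cells were cultured in duplicate for 24 h in serum-free, phenol-red-free DMEM, and medium and sucrose-buffer membrane fractions were collected. […] Activities were inferred from fold-change cleavage rates against purified-enzyme specificity matrices, in three repeats. Panc1_A8 received 1 uM test compound for 24 h versus vehicle; AsPC-1 knockdowns were compared with shCtrl.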

In a further test the test system is MMP-14. As to the kind of experiment: PrAMA inference of MMP-14 activity in PDAC cell lines. Type of test: cell-based, human. As to conditions: Panc1_A8 cells, 1 µM, 24 hours, relative to vehicle. The procedure, abridged:
as §1

The target of test [2] is T1, ADAM8. Briefly: PrAMA inference of ADAM8 activity in PDAC cell lines. Type of test: cell-based. The conditions noted are these: Panc1_A8 cells, 1 µM, 24 hours, relative to vehicle.
The test system of the next test is Panc1_A8 cells. As to the kind of experiment: Invasion assay of Panc1_A8 cells. The conditions noted are these: matrigel, 10 µM, 18h. The test is classed as cell-based, human. An outline of the steps: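 Panc1_ctrl and Panc1_A8 cells were run in duplicate with the ERK1/2 inhibitor U0126 (10 uM) for 18 h. Invasiveness is expressed relative to control. Statistics were by ANOVA and Student's t-test.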

A further test relates to ERK1/2 phosphorylation. Briefly: Western blot of ERK1/2 phosphorylation in Panc1 cells. Type of test: cell-based, human. As to conditions: Panc1_A8 cells; BK-1361 500 nM; U0126 10 µM. An outline of the steps:
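ERK1/2 phosphorylation in Panc1_ctrl and Panc1_A8 cell lysates was detected by western blot with antibodies against the phosphorylated kinase forms, with or without 500 nM test compound.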
In general terms: In western blotting, separated proteins are transferred to a membrane and probed.

In test [3] the target is T2, ADAM8 (Homo sapiens, UniProt P78325).
T2 sequence (P78325 17-497): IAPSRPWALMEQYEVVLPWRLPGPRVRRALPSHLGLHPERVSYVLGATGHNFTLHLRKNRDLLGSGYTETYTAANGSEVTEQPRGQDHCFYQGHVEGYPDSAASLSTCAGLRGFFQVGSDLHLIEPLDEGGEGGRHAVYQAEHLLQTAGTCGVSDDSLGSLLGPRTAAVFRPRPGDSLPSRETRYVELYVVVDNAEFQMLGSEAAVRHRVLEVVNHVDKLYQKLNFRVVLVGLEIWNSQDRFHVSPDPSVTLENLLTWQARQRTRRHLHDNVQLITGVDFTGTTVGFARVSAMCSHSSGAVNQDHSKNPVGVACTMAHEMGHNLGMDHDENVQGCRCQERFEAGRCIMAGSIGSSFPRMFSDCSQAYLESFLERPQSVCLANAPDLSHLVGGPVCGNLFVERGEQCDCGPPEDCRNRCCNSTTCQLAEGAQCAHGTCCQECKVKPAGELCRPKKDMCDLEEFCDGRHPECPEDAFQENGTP
Type of test: biochemical.

Each structure is given as a SMILES string. Where two headings read alike, the source gives them in different places.

The IC50 is the concentration at which inhibition is half-maximal. Low readings indicate inhibition by little substance, high ones a need for much substance. For `CNC(=O)[C@H](Cc1ccccc1)NC(=O)[C@H](CC(C)C)[C@H](CSc1cccs1)C(=O)NO` [BB-94, Batimastat], at ADAM8 [1], half-maximal inhibition (IC50) required 57 ± 6 nM. Also, the “MMP-2 activity (PrAMA), Panc1_A8” value in the test with MMP-2 is “reduced”. Moreover, in the test with MMP-14, the “MMP-14 activity (PrAMA), Panc1_A8” value is listed as “reduced”. The “ADAM8 activity (PrAMA), Panc1_A8” value at ADAM8 [2] is reported as “reduced”.

For `N#CC(=C(/N)Sc1ccccc1N)/C(C#N)=C(/N)Sc1ccccc1N` [U0126], the “invasion of Panc1_A8 cells (ERK1/2 inhibitor)” value with Panc1_A8 cells is listed as “decreased invasion”. In addition, the “MMP-2 activity (PrAMA), Panc1_A8” value in the test with MMP-2 is given as “slight effect”. Also, in the test with MMP-14, the “MMP-14 activity (PrAMA), Panc1_A8” value is reported as “greater effect”. Besides, the “ADAM8 activity (PrAMA), Panc1_A8” value at ADAM8 [2] is “not affected”. For the same molecule, the “ERK1/2 phosphorylation (pERK1/2)” value with ERK1/2 phosphorylation was “blocked ERK1/2 phosphorylation”.

For the molecule `CNC(=O)[C@@H](NC(=O)[C@H](CC(C)C)[C@H](O)C(=O)NO)C(C)(C)C` [BB-2516, Marimastat], the results for the IC50 against ADAM8 [3] and on ADAM8 [1] were 1050 ± 154 nM and 1250 ± 103 nM, respectively.
